This note sets out measurements from ChEMBL document CHEMBL1157108, “Rapid structural identification of cytotoxic bufadienolide sulfates in toad venom from Bufo melanosticus by LC-DAD-MS(n) and LC-SPE-NMR” (J Nat Prod, 2010).

The subject of one test is B16-F10. In words: Growth inhibition of mouse B16F10 cells after 72 hrs by MTT assay. Type of test: functional, cell-based. The settings on record: B16-F10, 72 h. In outline:
(§1)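 Cells seeded at 10 000 to 40 000 cells/mL (cell-type dependent) and allowed 24 h to plate, then grown 72 h with or without compound. Culture in RPMI with 10% heat-inactivated FCS, 4 mM glutamine, gentamicin and penicillin-streptomycin. Living cells reduce MTT to formazan, read at 570 nm against a 630 nm reference. IC50 reported as mean ± SD.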

The next test has as its system MCF7. Nature of the test: Growth inhibition of human MCF7 cells after 72 hrs by MTT assay. Format: functional, cell-based. The note with it: MCF7, 72 h. The gist of the method:
as §1

The subject of another test is CT26. In words: Growth inhibition of mouse CT26 cells after 72 hrs by MTT assay. Format: functional, cell-based. The note with it: CT26, 72 h. In outline:
as §1

A short description of test [1]: Growth inhibition of human Hs683 cells after 72 hrs by MTT assay. Format: functional, cell-based. The note with it: Hs 683, 72 h. The gist of the method:
as §1

The nature of test [2]: Growth inhibition of human U373 cells after 72 hrs by MTT assay. Type of test: functional, cell-based, U-373MG ATCC. The settings on record: U373 MG. The gist of the method: as §1
Another test concerns A549. In words: Growth inhibition of human A549 cells after 72 hrs by MTT assay. Format: functional, cell-based. The settings on record: A549, 72 h. In outline:
as §1

Each structure is given as a SMILES string. pIC50: −log10 of the molar value. A value given as a limit tells only on which side of the number the result lay.

As for `C[C@]12CC[C@H](OS(=O)(=O)O)C[C@H]1CC[C@@H]1[C@@H]2CC[C@]2(C)[C@@H](c3ccc(=O)oc3)[C@@H](O)C[C@]12O`, the pIC50 with B16-F10 is less than 5.00; in the test on MCF7, 5.48; with CT26, less than 5.00; in test [1] it was 6.75; in test [2], 6.28; with A549, 6.33.

With `C[C@]12CC[C@H]3[C@@H](CC[C@]4(O)C[C@@H](OS(=O)(=O)O)CC[C@]34C=O)[C@@]1(O)CC[C@@H]2c1ccc(=O)oc1`, the pIC50 in the test on B16-F10 is less than 5.00; in the test on MCF7, 6.29; with CT26, less than 5.00; in test [1], 7.01; in test [2], 6.40; in the test on A549 it was 7.35.

On to `C[C@]12CC[C@H]3[C@@H](CC[C@@H]4C[C@@H](OS(=O)(=O)O)CC[C@@]43CO)[C@@]1(O)CC[C@@H]2c1ccc(=O)oc1`, for which the pIC50 in the test with B16-F10 was less than 5.00; in the test on MCF7 it was 6.82; with CT26, less than 5.00; in test [1], 7.09; in test [2], 7.92; with A549 it was 8.30.

In the case of `C[C@]12CC[C@H](OS(=O)(=O)O)C[C@@]1(O)CC[C@@H]1[C@@H]2CC[C@]2(C)[C@@H](c3ccc(=O)oc3)CC[C@]12O`, the pIC50 in the test with B16-F10 was less than 5.00; in the test with MCF7, 5.80; in the test with CT26 it was less than 5.00; in test [1], 8.15; in test [2], 7.29; in the test on A549, 7.44.

As to `C[C@]12CC[C@H]3[C@@H](CC[C@]4(O)C[C@@H](OS(=O)(=O)O)CC[C@]34CO)[C@@]1(O)CC[C@@H]2c1ccc(=O)oc1`, the pIC50 with B16-F10 was less than 5.00; with MCF7 it was 6.92; in the test with CT26, less than 5.00; in test [1], 7.30; in test [2], 6.49; in the test on A549, 7.10.

Take `CC(=O)O[C@H]1C[C@]2(O)[C@@H]3CC[C@@H]4C[C@@H](O)CC[C@]4(C)[C@H]3[C@H](O)C(=O)[C@]2(C)[C@H]1c1ccc(=O)oc1`: the negative logarithm of the IC50 (pIC50) was less than 5.00 in the test with B16-F10; 5.65 in the test on MCF7; less than 5.00 in the test with CT26; 6.34 in test [1]; 6.06 in test [2]; 5.87 with A549.

For `C[C@@H]1O[C@@H](O[C@H]2CC[C@]3(C=O)[C@H]4CC[C@]5(C)[C@@H](c6ccc(=O)oc6)CC[C@]5(O)[C@@H]4CC[C@]3(O)C2)[C@H](O)[C@H](O)[C@H]1O[C@@H]1O[C@H](CO)[C@@H](O)[C@H](O)[C@H]1O` [HELLEBRIN], the pIC50 in the test with B16-F10 was less than 5.00; in the test on MCF7 it was 7.09; with CT26, less than 5.00; in test [1], 8.15; in test [2] it was 7.31; with A549, 7.80.
